Reference: ChEMBL document CHEMBL1154857, “Antimycobacterial flavonoids from the leaf extract of Galenia africana” (J Nat Prod, 2009)
≈ marks a conversion by molar mass, not a printed value. Calls of active or inactive are those of the source. The rule behind the calls is not given here.

Key:
[1] = system: Mycobacterium tuberculosis; assay: Antitubercular activity against Mycobacterium tuberculosis H37Rv by radiometric method; type: functional
Method in brief: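 M. tuberculosis H37Rv (ATCC […], drug-susceptible) tested by the radiometric BACTEC method. MIC was judged from ΔGI against a control vial inoculated at 10⁻² dilution. MBC was also determined. Highest concentration tested was 620.0 µg/mL.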

[2] = system: Mycobacterium tuberculosis; assay: Antitubercular activity against Mycobacterium tuberculosis H37Rv infected in human U937 cells by radiometric method; type: functional, U-937
[3] = system: U-937; assay: Cytotoxicity against human U937 cells; type: cell-based
[4] = system: Mycolicibacterium smegmatis; assay: Antibacterial activity against Mycobacterium smegmatis MC2 155 at 620 ug/ml by microplate dilution method; type: functional, organism-based; settings: str. MC2 155
Method in brief: (§1)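 M. smegmatis MC2 155 tested by microplate broth dilution. Highest concentration tested was 620.0 µg/mL. Read-out was MIC, and MBC where determined.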

[5] = biological target: Mycothione reductase (Mycobacterium tuberculosis) (UniProt P9WHH3); assay: Inhibition of Mycobacterium tuberculosis mycothiol disulfide reductase assessed as NADPH oxidation at 800 uM by Ellmans reagent method
Sequence of Mycothione reductase (Mycobacterium tuberculosis) (P9WHH3 whole entry): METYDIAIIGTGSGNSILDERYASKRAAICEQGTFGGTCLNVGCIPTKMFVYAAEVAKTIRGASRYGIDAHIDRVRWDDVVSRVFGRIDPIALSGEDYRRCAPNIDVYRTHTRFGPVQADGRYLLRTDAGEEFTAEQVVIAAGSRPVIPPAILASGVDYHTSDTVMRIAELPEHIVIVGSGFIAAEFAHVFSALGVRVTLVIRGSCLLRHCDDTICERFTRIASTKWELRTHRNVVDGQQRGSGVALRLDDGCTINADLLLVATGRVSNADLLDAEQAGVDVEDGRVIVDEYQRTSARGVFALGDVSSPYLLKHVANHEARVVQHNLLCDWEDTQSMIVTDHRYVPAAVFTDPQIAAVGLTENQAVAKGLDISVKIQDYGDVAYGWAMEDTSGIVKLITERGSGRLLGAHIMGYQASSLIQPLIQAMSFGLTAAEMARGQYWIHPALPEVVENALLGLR
Method in brief: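 M. tuberculosis mycothiol disulfide reductase (NADPH-dependent) used with the mycothiol analogue BnOMSH as substrate. Activity was followed as the increase in absorbance at […] from reduction of Ellman's reagent by the BnOMSH formed.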

[6] = system: Mycobacterium tuberculosis; assay: Antitubercular activity against Mycobacterium tuberculosis H37Rv infected in human U937 cells at MBC by radiometric method; type: functional, U-937
[7] = system: Mycolicibacterium smegmatis; assay: Antibacterial activity against Mycobacterium smegmatis MC2 155 by microplate dilution method; type: functional; settings: str. MC2 155; method in brief: as §1

Row | Compound | MIC [1] | MIC [2] | IC50 [3] | MIC [4] | inhibition [5] | inhibition (INH) [6] | MBC [2] | MBC [7] | MIC [7]
1 | NNC(=O)c1ccncc1 [ISONIAZID] | 1.4 µM (≈ 0.192 µg/mL) | 2.9 µM (≈ 0.398 µg/mL) | – | – | – | – | – | – | –
2 | COc1cccc2c1C(=O)c1c(O)c3c(c(O)c1C2=O)C[C@@](O)(C(=O)CO)C[C@@H]3O[C@H]1C[C@H](N)[C@H](O)[C@H](C)O1 [DOXORUBICIN] | – | – | 1.1 µM | – | – | – | – | – | –
3 | COc1c(O)ccc(C(=O)/C=C/c2cccc(O)c2)c1O | – | – | 333 µM | – | – | – | – | – | –
4 | O=C(/C=C/c1cccc(O)c1)c1ccc(O)cc1O | 417 µM (≈ 107 µg/mL) | 184 µM (≈ 47.1 µg/mL) | 415 µM | inactive | inactive | 99.5% | 368 µM (≈ 94.2 µg/mL) | – | –
5 | O=C1C[C@@H](c2ccccc2O)Oc2cc(O)cc(O)c21 | 368 µM (≈ 100 µg/mL) | 368 µM (≈ 100 µg/mL) | 110 µM | – | inactive | 99.5% | 735 µM (≈ 200 µg/mL) | 441 µM (≈ 120 µg/mL) | 110 µM (≈ 30 µg/mL)
6 | O=C(/C=C/c1ccccc1)c1ccc(O)cc1O [2',4'-DIHYDROXYCHALCONE] | 195 µM (≈ 46.9 µg/mL) | 195 µM (≈ 46.9 µg/mL) | 80.2 µM | – | inactive | 99.5% | 416 µM (≈ 100 µg/mL) | 234 µM (≈ 56.3 µg/mL) | 469 µM (≈ 113 µg/mL)
7 | O=C(O)c1cn(C2CC2)c2cc(N3CCNCC3)c(F)cc2c1=O [CIPROFLOXACIN] | – | – | – | – | – | – | – | 2.2 µM (≈ 0.729 µg/mL) | 1.5 µM (≈ 0.497 µg/mL)
